ChEMBL document CHEMBL3632620, “Synthesis, characterization, crystal structure determination and biological screening of novel N-1 and C5 alkyl substituted scaffolds of pyrimidine” (2015)
In brackets after ≈: the same amount, converted by molar mass. Activity calls are given as the source filed them. The rule behind the calls is not given here.

Key:
[1] = system: Escherichia coli; assay: Antibacterial activity against Escherichia coli ATCC 8739 after 24 to 48 hrs; assay type: functional
Outline: (§1)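 Broth MIC in nutrient broth, pH 7.0. Inoculum came from a 16 h culture set to 0.5 McFarland, then diluted 10-fold to 1.2x10^7 CFU/mL. Compounds went from a 4 mg/mL DMSO stock to final 250 to 0.03 µg/mL. Controls were inoculum without compound and compound without inoculum. Incubation was 24-48 h at 37 °C. Then 5 µL was spotted onto agar for 24 h at 37 °C. MIC is the lowest concentration with no visible growth.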

[2] = system: Staphylococcus aureus; assay: Antibacterial activity against Staphylococcus aureus ATCC 6538P assessed as growth inhibition at 100 ug/ml after 8 to 24 hrs by agar well diffusion method; assay type: functional; conditions: read-out: DIZ
Outline: (§2)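 Agar well diffusion on nutrient agar (peptone, yeast extract, NaCl, 2% agar, pH 7). Suspensions were set to 0.5 McFarland in sterile water, final inoculum 5x10^7 CFU/mL. Plates were swabbed and left 15 min, then ~4 mm wells received 100 µL compound in DMSO, with DMSO as control. Plates stood 2 h at room temperature, then 24 h at 37 °C. Inhibition zone diameter was measured.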

[3] = system: Staphylococcus aureus; assay: Antibacterial activity against Staphylococcus aureus ATCC 6538P after 24 to 48 hrs; assay type: functional; outline: as §1
[4] = system: Escherichia coli; assay: Antibacterial activity against Escherichia coli ATCC 8739 assessed as growth inhibition at 25 ug/ml after 8 to 24 hrs by agar well diffusion method; assay type: functional; conditions: read-out: DIZ; outline: as §2
[5] = system: Escherichia coli; assay: Antibacterial activity against Escherichia coli ATCC 8739 assessed as growth inhibition at 25 to 100 ug/ml at 12 hrs by agar well diffusion method; assay type: functional, organism-based
[6] = system: Escherichia coli; assay: Antibacterial activity against Escherichia coli ATCC 8739 assessed as growth inhibition at 100 ug/ml after 8 to 24 hrs by agar well diffusion method; assay type: functional; conditions: read-out: DIZ; outline: as §2
[7] = system: Salmonella enterica subsp. enterica serovar Abony; assay: Antibacterial activity against Salmonella abony NCTC 6017 assessed as growth inhibition at 25 ug/ml after 8 to 24 hrs by agar well diffusion method; assay type: functional; conditions: read-out: DIZ; outline: as §2
[8] = system: Salmonella enterica subsp. enterica serovar Abony; assay: Antibacterial activity against Salmonella abony NCTC 6017 after 24 to 48 hrs; assay type: functional; outline: as §1
[9] = system: Staphylococcus epidermidis; assay: Antibacterial activity against Staphylococcus epidermidis ATCC 12228 assessed as growth inhibition at 25 ug/ml after 8 to 24 hrs by agar well diffusion method; assay type: functional; outline: as §2
[10] = system: Salmonella enterica subsp. enterica serovar Abony; assay: Antibacterial activity against Salmonella abony NCTC 6017 assessed as growth inhibition at 25 to 100 ug/ml at 12 hrs by agar well diffusion method; assay type: functional, organism-based
[11] = system: Staphylococcus epidermidis; assay: Antibacterial activity against Staphylococcus epidermidis ATCC 12228 assessed as growth inhibition at 25 to 100 ug/ml at 12 hrs by agar well diffusion method; assay type: functional, organism-based
[12] = system: Staphylococcus aureus; assay: Antibacterial activity against Staphylococcus aureus ATCC 6538P assessed as growth inhibition at 25 ug/ml after 8 to 24 hrs by agar well diffusion method; assay type: functional; conditions: read-out: DIZ; outline: as §2
[13] = system: Staphylococcus epidermidis; assay: Antibacterial activity against Staphylococcus epidermidis ATCC 12228 after 24 to 48 hrs; assay type: functional; outline: as §1
[14] = system: Staphylococcus aureus; assay: Antibacterial activity against Staphylococcus aureus ATCC 6538P assessed as growth inhibition at 25 to 100 ug/ml at 12 hrs by agar well diffusion method; assay type: functional, organism-based
[15] = system: Staphylococcus epidermidis; assay: Antibacterial activity against Staphylococcus epidermidis ATCC 12228 assessed as growth inhibition at 100 ug/ml after 8 to 24 hrs by agar well diffusion method; assay type: functional; conditions: for zone of inhibition at 100 µg/mL: read-out: DIZ; outline: as §2
[16] = system: Salmonella enterica subsp. enterica serovar Abony; assay: Antibacterial activity against Salmonella abony NCTC 6017 assessed as growth inhibition at 100 ug/ml after 8 to 24 hrs by agar well diffusion method; assay type: functional; conditions: read-out: DIZ; outline: as §2

MIC [1] | MIC [3] | MIC [8] | MIC [13] | SMILES | zone of inhibition at 100 µg/mL [2] | zone of inhibition at 25 µg/mL [4] | Activity [5] | zone of inhibition at 100 µg/mL [6] | zone of inhibition at 25 µg/mL [7] | diameter of the inhibition zone (DIZ) [9] | Activity [10] | Activity [11] | zone of inhibition at 25 µg/mL [12] | Activity [14] | diameter of the inhibition zone (DIZ) [15] | zone of inhibition at 100 µg/mL [16] | zone of inhibition at 100 µg/mL [15] | zone of inhibition at 25 µg/mL ([9]; read-out: DIZ)
68 µg/mL (≈ 204 µM) | 32 µg/mL (≈ 96 µM) | 16 µg/mL (≈ 48 µM) | > 250 µg/mL | CCOC(=O)C1(C)C(C)NC(=O)N(C)C1c1ccc(N(C)C)cc1 (stereo not drawn) | 16 mm | 10 mm | inactive | 14 mm | 10 mm | inactive | inactive | inactive | 12 mm | inactive | inactive | 22 mm |  | 
125 µg/mL (≈ 408 µM) | 68 µg/mL (≈ 222 µM) | 68 µg/mL (≈ 222 µM) | > 250 µg/mL | CCOC(=O)C1(C)C(C)NC(=O)N(C)C1c1ccc(O)cc1 (stereo not drawn) | 12 mm | 8 mm | inactive | 10 mm | 11 mm | inactive | inactive | inactive | 10 mm | inactive | inactive | 14 mm |  | 
32 µg/mL (≈ 95.4 µM) | 8 µg/mL (≈ 23.9 µM) | 16 µg/mL (≈ 47.7 µM) | > 250 µg/mL | CCOC(=O)C1(C)C(C)NC(=O)N(C)C1c1ccccc1[N+](=O)[O-] (stereo not drawn) | 28 mm | 13 mm | inactive | 18 mm | 15 mm | inactive | inactive | inactive | 14 mm | inactive | inactive | 24 mm |  | 
16 µg/mL (≈ 52.2 µM) | 68 µg/mL (≈ 222 µM) | 32 µg/mL (≈ 104 µM) | > 250 µg/mL | CCOC(=O)C1(C)C(C)NC(=S)N(C)C1c1ccccc1 (stereo not drawn) | 13 mm | 14 mm | inactive | 21 mm | 16 mm | inactive | inactive | inactive | 10 mm | inactive | inactive | 18 mm |  | 
16 µg/mL (≈ 47.6 µM) | 32 µg/mL (≈ 95.1 µM) | 32 µg/mL (≈ 95.1 µM) | > 250 µg/mL | CCOC(=O)C1(C)C(C)NC(=S)N(C)C1c1ccc(OC)cc1 (stereo not drawn) | 16 mm | 15 mm | inactive | 22 mm | 16 mm | inactive | inactive | inactive | 12 mm | inactive | inactive | 15 mm |  | 
16 µg/mL (≈ 46.9 µM) | 16 µg/mL (≈ 46.9 µM) | 8 µg/mL (≈ 23.5 µM) | > 250 µg/mL | CCOC(=O)C1(C)C(C)NC(=S)N(C)C1c1ccc(Cl)cc1 (stereo not drawn) | 23 mm | 20 mm | inactive | 20 mm | 18 mm | inactive | inactive | inactive | 18 mm | inactive | inactive | 28 mm |  | 
68 µg/mL (≈ 212 µM) | 68 µg/mL (≈ 212 µM) | 68 µg/mL (≈ 212 µM) | > 250 µg/mL | CCOC(=O)C1(C)C(C)NC(=O)N(C)C1c1ccc(OC)cc1 (stereo not drawn) | 12 mm | 13 mm | inactive | 14 mm | 10 mm | inactive | inactive | inactive | 10 mm | inactive | inactive | 13 mm |  | 
32 µg/mL (≈ 98.5 µM) | 68 µg/mL (≈ 209 µM) | 125 µg/mL (≈ 385 µM) | 68 µg/mL (≈ 209 µM) | CCOC(=O)C1(C)C(C)NC(=O)N(C)C1c1ccc(Cl)cc1 (stereo not drawn) | 16 mm | 10 mm | inactive | 14 mm | 9 mm | inactive | inactive | inactive | 12 mm | inactive |  | 10 mm | 13 mm | 
68 µg/mL (≈ 234 µM) | 125 µg/mL (≈ 430 µM) | 125 µg/mL (≈ 430 µM) | 68 µg/mL (≈ 234 µM) | CCOC(=O)C1(C)C(C)NC(=O)N(C)C1c1ccccc1 (stereo not drawn) | 10 mm | 12 mm | inactive | 13 mm | 9 mm | inactive | inactive | inactive | 10 mm | inactive |  | 10 mm | 14 mm | 
32 µg/mL (≈ 99.2 µM) | 32 µg/mL (≈ 99.2 µM) | 32 µg/mL (≈ 99.2 µM) | > 250 µg/mL | CCOC(=O)C1(C)C(C)NC(=S)N(C)C1c1ccc(O)cc1 (stereo not drawn) | 15 mm | 17 mm | inactive | 20 mm | 16 mm | inactive | inactive | inactive | 13 mm | inactive | inactive | 20 mm |  | 

SMILES | MIC [1] | MIC [3] | MIC [8] | MIC [13] | zone of inhibition at 100 µg/mL [2] | zone of inhibition at 25 µg/mL [4] | Activity [5] | zone of inhibition at 100 µg/mL [6] | zone of inhibition at 25 µg/mL [7] | diameter of the inhibition zone (DIZ) [9] | Activity [10] | Activity [11] | zone of inhibition at 25 µg/mL [12] | Activity [14] | diameter of the inhibition zone (DIZ) [15] | zone of inhibition at 100 µg/mL [16] | zone of inhibition at 100 µg/mL [15] | zone of inhibition at 25 µg/mL ([9]; read-out: DIZ)
CN[C@@H]1[C@H](O[C@H]2[C@H](O[C@H]3[C@H](O)[C@@H](O)[C@H](N=C(N)N)[C@@H](O)[C@@H]3N=C(N)N)O[C@@H](C)[C@]2(O)C=O)O[C@@H](CO)[C@H](O)[C@H]1O [STREPTOMYCIN] | 32 µg/mL (≈ 55 µM) | 32 µg/mL (≈ 55 µM) | 32 µg/mL (≈ 55 µM) | > 250 µg/mL | 16 mm | 14 mm |  | 16 mm | 25 mm | inactive |  |  | 12 mm |  | inactive | 18 mm |  | 
O=C(N[C@H](CO)[C@H](O)c1ccc([N+](=O)[O-])cc1)C(Cl)Cl [CHLORAMPHENICOL] |  | 8 µg/mL (≈ 24.8 µM) | 4 µg/mL (≈ 12.4 µM) | 4 µg/mL (≈ 12.4 µM) | 28 mm | 20 mm |  | 24 mm | 19 mm |  |  |  | 20 mm |  |  | 32 mm | 35 mm | 14 mm
